According to ChEMBL document CHEMBL1145431, “Improved anti-osteoporosis potency and reduced endometrial membrane hyperplasia during hormone replacement therapy with estrogen-RGD peptide conjugates” (2007):
Where a SMILES comes first, the peptide text is derived from it. The star is where a group is joined. Succinyl(O17-estradiol) = C[C@]12CC[C@@H]3c4ccc(O)cc4CC[C@H]3[C@@H]1CC[C@@H]2OC(=O)CCC(=O)*; X2 = C[C@]12CC[C@@H]3c4ccc(OCC(=O)*)cc4CC[C@H]3[C@@H]1CCC2=O

Assays:
Mus musculus [1] = test: Effect on phosphorus level in ovariectomized mouse at 0.1103 mmol/kg, ip once daily for 4 weeks; format: functional
How it was run: (§1)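 Female Kuiming mice (7 weeks, 30.7 ± 3.1 g) ovariectomized, sham group abdominorotomy. From day 5, i.p. once daily for 4 weeks at 110.3 × 10-3 mmol/kg in 0.5% CMC. Left femur cleaned, length measured, defatted in chloroform-methanol (2:1, 2 × 3 h), dried 120 °C 6 h for dry weight, ashed 800 °C 8 h. Mineral content = ash/dry weight. Ash dissolved in 6 N HCl and diluted. Ca by o-methylphenolphthalein complexone, P by molybdenum blue. Lungs and livers weighed directly.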

Mus musculus [2] = test: Effect on serum ALP lavel in ovariectomized mouse at 0.1103 mmol/kg, ip once daily for 4 weeks; format: functional
How it was run: (§2)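 OVX Kuiming mice dosed i.p. daily for 4 weeks in 0.5% CMC. Blood taken retro-orbitally on the day after the last dose, stood 30 min, spun at 3000 g for 20 min, serum stored at -20 °C. Calcium by o-methylphenolphthalein complexone, phosphorus by molybdenum blue, ALP by activity with disodium phenylphosphate substrate.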

Mus musculus [3] = test: Increase in body weight in ovariectomized mouse at 0.1103 mmol/kg, ip once daily for 4 weeks; format: functional
How it was run: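 Female Kuiming mice (30.7 ± 3.1 g) underwent abdominal OVX; the sham group had abdominorotomy only. From day 5 after surgery, i.p. dosing once daily for 4 weeks at 110.3 × 10-3 mmol/kg in aqueous 0.5% CMC. Body weight was recorded on the day of the last administration.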

Mus musculus [4] = test: Effect on lung weight in ovariectomized mouse at 0.1103 mmol/kg, ip once daily for 4 weeks; format: functional; how it was run: as §1
Mus musculus [5] = test: Effect on femur ash weight in ovariectomized mouse at 0.1103 mmol/kg, ip once daily for 4 weeks; format: functional; how it was run: as §1
Mus musculus [6] = test: Effect on calcium level in ovariectomized mouse at 0.1103 mmol/kg, ip once daily for 4 weeks; format: functional; how it was run: as §1
Mus musculus [7] = test: Effect on serum phosphorus level in ovariectomized mouse at 0.1103 mmol/kg, ip once daily for 4 weeks; format: functional; how it was run: as §2
Mus musculus [8] = test: Effect on uterus weight in ovariectomized mouse at 0.1103 mmol/kg, ip once daily for 4 weeks; format: functional
How it was run: (§3)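 Female Kuiming mice (7 weeks old, 30.7 ± 3.1 g), abdominal OVX under pentobarbital (40.0 mg/kg i.p.). From day 5 after surgery, i.p. injection once daily for 4 weeks, compound in aqueous 0.5% CMC prepared just before use. The day after the last dose, mice were anesthetized and killed, and lungs, livers, spleens and uteri were removed and weighed directly. n = 12, ANOVA, p < 0.05.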

Mus musculus [9] = test: Effect on spleen weight in ovariectomized mouse at 0.1103 mmol/kg, ip once daily for 4 weeks; format: functional; how it was run: as §3
Mus musculus [10] = test: Effect on serum calcium level in ovariectomized mouse at 0.1103 mmol/kg, ip once daily for 4 weeks; format: functional; how it was run: as §2
Mus musculus [11] = test: Effect on mineral content in ovariectomized mouse at 0.1103 mmol/kg, ip once daily for 4 weeks; format: functional; how it was run: as §1
Mus musculus [12] = test: Effect on femur length in ovariectomized mouse at 0.1103 mmol/kg, ip once daily for 4 weeks; format: functional; how it was run: as §1
Mus musculus [13] = test: Effect on liver weight in ovariectomized mouse at 0.110 mmol/kg, ip once daily for 4 weeks; format: functional; how it was run: as §1
Mus musculus [14] = test: Effect on dry weight of femurs in ovariectomized mouse at 0.1103 mmol/kg, ip once daily for 4 weeks; format: functional, Femur; how it was run: as §1
Mus musculus [15] = test: Effect on lung weight in mouse at 0.1103 mmol/kg, po; format: functional
How it was run: (§4)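 Female Kuiming mice (7 weeks old, 30.7 ± 3.1 g) under abdominal OVX, sham group abdominorotomy only. From day 5 after surgery, dosed orally once daily for 4 weeks at 110.3 × 10-3 mmol/kg in 0.5% CMC (0.2 mL), vehicle group CMC alone. Blood drawn retro-orbitally, then left femur and organs removed under pentobarbital (40.0 mg/kg, i.p.).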

Mus musculus [16] = test: Effect on phosphorus level in mouse at 0.110 mmol/kg, po; format: functional; how it was run: as §4
Mus musculus [17] = test: Effect on serum calcium level in mouse at 0.1103 mmol/kg, po; format: functional
How it was run: (§5)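 Oral OVX Kuiming mouse model, dosed daily for 4 weeks at 110.3 × 10-3 mmol/kg in 0.5% CMC. Retro-orbital blood stood 30 min at room temperature and was spun at 3000 g for 20 min. Serum kept at -20 °C. Calcium read by o-methylphenolphthalein complexone, phosphorus by molybdenum blue, ALP by activity on disodium phenylphosphate substrate.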

Mus musculus [18] = test: Effect on femur ash weight in mouse at 0.1103 mmol/kg, po; format: functional; how it was run: as §4
Mus musculus [19] = test: Effect on lenght of femur in mouse at 0.110 mmol/kg, po; format: functional; how it was run: as §4
Mus musculus [20] = test: Effect on uterus weight in mouse at 0.1103 mmol/kg, po; format: functional
Mus musculus [21] = test: Effect on spleen weight in mouse at 0.1103 mmol/kg, po; format: functional; how it was run: as §4
Mus musculus [22] = test: Effect on calcium level in mouse at 0.1103 mmol/kg, po; format: functional; how it was run: as §4
Mus musculus [23] = test: Effect on liver weight in mouse at 0.1103 mmol/kg, po; format: functional; how it was run: as §4
Mus musculus [24] = test: Effect on serum phosphorous Concentration in mouse at 0.110 mmol/kg, po; format: functional; how it was run: as §5
Mus musculus [25] = test: Effect on serum ALP level in mouse at 0.1103 mmol/kg, po; format: functional; how it was run: as §5
Mus musculus [26] = test: Effect on dry weight of femurs in mouse at 0.1103 mmol/kg, po; format: functional, Femur; how it was run: as §4

| Compound | Activity (Mus musculus [1]) [%] | Activity (Mus musculus [2]) [U/L] | Activity (Mus musculus [3]) [g] | Activity (Mus musculus [4]) [mg] | Activity (Mus musculus [5]) [mg] | Activity (Mus musculus [6]) [%] | Activity (Mus musculus [7]) [mmol/L] | Activity (Mus musculus [8]) [mg] | Activity (Mus musculus [9]) [mg] | Activity (Mus musculus [10]) [mmol/L] | Ratio (Mus musculus [11]) | Activity (Mus musculus [12]) [cm] | Activity (Mus musculus [13]) [g] | Activity (Mus musculus [14]) [mg] | also measured |
| --- | --- | --- | --- | --- | --- | --- | --- | --- | --- | --- | --- | --- | --- | --- | --- |
| C[C@]12CC[C@@H]3c4ccc(OCC(=O)N[C@@H](CCCNC(=N)N)C(=O)NCC(=O)N[C@@H](CC(=O)O)C(=O)N[C@@H](Cc5ccccc5)C(=O)O)cc4CC[C@H]3[C@@H]1CCC2=O (X2-RGDF-OH) | 24.588 | 32.407 | 34.5 | 179 | 24.7 | 49.55 | 1.602 | 55.8 | 140 | 2.008 | 0.462 | 1.639 | 1.458 | 65.9 |  |
| C[C@]12CC[C@@H]3c4ccc(O)cc4CC[C@H]3[C@@H]1CC[C@@H]2OC(=O)CCC(=O)N[C@@H](CCCNC(=N)N)C(=O)NCC(=O)N[C@@H](CC(=O)O)C(=O)N[C@@H](Cc1ccccc1)C(=O)O ({Succinyl(O17-estradiol)}-RGDF-OH) | 24.665 | 31.486 | 34.8 | 164 | 34.8 | 52.798 | 1.605 | 71.2 | 142 | 2.005 | 0.533 | 1.635 | 1.391 | 66 | Activity (Mus musculus [15]): 167 mg; Activity (Mus musculus [16]): 24.9%; Activity (Mus musculus [17]): 2.04 mmol/L; Activity (Mus musculus [18]): 30 mg; Activity (Mus musculus [19]): 1.638 cm; Activity (Mus musculus [20]): 38.2 mg; Activity (Mus musculus [21]): 142 mg; Activity (Mus musculus [22]): 51.903%; Activity (Mus musculus [23]): 1.338 g; Activity (Mus musculus [24]): 1.6 mmol/L; Activity (Mus musculus [25]): 35.511 U/L; Activity (Mus musculus [26]): 62.7 mg |
| CC(C)[C@H](NC(=O)[C@H](CC(=O)O)NC(=O)CNC(=O)[C@H](CCCNC(=N)N)NC(=O)COc1ccc2c(c1)CC[C@@H]1[C@@H]2CC[C@]2(C)C(=O)CC[C@@H]12)C(=O)O (X2-RGDV-OH) | 24.75 | 32.229 | 34.1 | 168 | 21.9 | 47.173 | 1.602 | 51.9 | 131 | 2.008 | 0.429 | 1.628 | 1.389 | 63.9 |  |
| C[C@]12CC[C@@H]3c4ccc(O)cc4CC[C@H]3[C@@H]1CC[C@@H]2O [ESTRADIOL] | 24.995 | 35.286 | 34.1 | 168 | 28.5 | 44.466 | 1.601 | 177.1 | 151 | 2.013 |  | 1.63 | 1.565 | 57.7 | Activity (Mus musculus [15]): 168 mg; Activity (Mus musculus [16]): 24.53%; Activity (Mus musculus [17]): 2.02 mmol/L; Activity (Mus musculus [18]): 22.2 mg; Activity (Mus musculus [19]): 1.62 cm; Activity (Mus musculus [21]): 141 mg; Activity (Mus musculus [22]): 41.729%; Activity (Mus musculus [23]): 1.335 g; Activity (Mus musculus [24]): 1.6 mmol/L; Activity (Mus musculus [25]): 37.705 U/L; Activity (Mus musculus [26]): 63.1 mg |
| C[C@]12CC[C@@H]3c4ccc(O)cc4CC[C@H]3[C@@H]1CCC2=O [ESTRONE] | 23.979 | 36.271 | 34.3 | 176 | 20.8 | 43.84 | 1.601 | 141.9 | 150 | 2.012 | 0.43 | 1.606 | 1.318 | 61.1 |  |
| C[C@]12CC[C@@H]3c4ccc(OCC(=O)N[C@@H](CCCNC(=N)N)C(=O)NCC(=O)N[C@@H](CC(=O)O)C(=O)N[C@@H](CO)C(=O)O)cc4CC[C@H]3[C@@H]1CCC2=O (X2-RGDS-OH) | 24.399 | 32.371 | 32.9 | 173 | 22.6 | 47.613 | 1.604 | 63.3 | 129 | 2 | 0.438 | 1.634 | 1.347 | 66.9 |  |
| CC(C)[C@H](NC(=O)[C@H](CC(=O)O)NC(=O)CNC(=O)[C@@H](N)CCCNC(=N)N)C(=O)O (H-RGDV-OH) | 24.759 | 35.614 | 33.4 | 171 | 27.8 | 42.739 | 1.605 | 61.1 | 127 | 2.011 | 0.394 | 1.614 | 1.153 | 58.8 |  |
| N=C(N)NCCC[C@H](N)C(=O)NCC(=O)N[C@@H](CC(=O)O)C(=O)N[C@@H](Cc1ccccc1)C(=O)O (H-RGDF-OH) | 24.585 | 35.643 | 33.3 | 163 | 22.5 | 43.815 | 1.599 | 69.8 | 134 | 2.012 | 0.423 | 1.62 | 1.413 | 60 |  |
| N=C(N)NCCC[C@H](N)C(=O)NCC(=O)N[C@@H](CC(=O)O)C(=O)N[C@@H](CO)C(=O)O | 24.888 | 36.643 | 34 | 168 | 27.8 | 43.48 | 1.603 | 71 | 138 | 2.01 | 0.396 | 1.617 | 1.295 | 59.8 |  |
